Values after ≈ are worked out from the molar mass of the structure shown.
Tests used:
Enterococcus faecalis [1] = experiment: Antimicrobial activity against Enterococcus faecalis ATCC 29212 by broth microdilution method; format: functional
Outline: (§1)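 MICs determined by CLSI broth microdilution. Broth microdilution was used for every species tested, including the anaerobe C. difficile.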

Enterococcus faecium = experiment: Antimicrobial activity against Enterococcus faecium 7130724 by broth microdilution method; format: functional; outline: as §1
Staphylococcus aureus [2] = experiment: Antimicrobial activity against methicillin-resistant Staphylococcus aureus by broth microdilution method; format: functional
Outline: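 Broth microdilution MIC following CLSI methods, with broth microdilution used for all species.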

Streptococcus pyogenes = experiment: Antimicrobial activity against Streptococcus pyogenes ATCC BAA-595 by broth microdilution method; format: functional; outline: as §1
Clostridioides difficile [3] = experiment: Antimicrobial activity against Clostridium difficile ATCC 43255 by broth microdilution method; format: functional; outline: as §1
[4] = Aqueous solubility of the compound at 20 mg/ml after 24 hrs RP-HPLC based shake flask method; format: physicochemical; conditions: aqueous medium
Outline: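 Compound samples examined for dissolution. Clear solutions were reported as >starting concentration, with pH recorded. Samples with visible particles were filtered through 0.22 µ PVDF membranes, pH recorded, and dissolved drug quantified by RP-HPLC.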

Clostridioides difficile [5] = experiment: Antimicrobial activity against Clostridium difficile ATCC 43255 infected in golden Syrian hamster assessed as animal survival at 25 mg/kg, po for 5 days dosed starting 24 hrs after infection measured for 16 days; format: functional; conditions: ATCC 43255, po
Outline: (§2)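 Hamsters given a single subcutaneous clindamycin injection (10 mg/kg) on day -1. About 24 h later they were infected by oral gavage with ~7.5 x10^6 CFU/hamster. Inoculum was prepared from overnight plates resuspended in reinforced clostridial medium + 1% oxyrase. Oral dosing once daily for up to 5 days, 8 animals per dose. Animals observed twice daily for mortality, diarrhea and morbidity. Vehicle-only control group.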

Staphylococcus aureus [6] = experiment: Antimicrobial activity against Staphylococcus aureus ATCC 49951 infected in CD1 mouse systemic infection model dosed intravenously 1 and 5 hrs after inoculation; format: functional; conditions: for ED50: ATCC 49951, iv
Enterococcus faecalis [7] = experiment: Antimicrobial activity against Enterococcus faecalis NB04025 infected in CD1 mouse systemic infection model dosed intravenously once immediately following bacterial inoculation; format: functional; conditions: for ED50: NB04025, iv
Clostridioides difficile [8] = experiment: Antimicrobial activity against Clostridium difficile ATCC 43255 infected in golden Syrian hamster assessed as animal survival at 20 mg/kg, po for 5 days dosed starting 24 hrs after infection measured for 16 days; format: functional; conditions: ATCC 43255, po; outline: as §2
Staphylococcus aureus [9] = experiment: Antimicrobial activity against Staphylococcus aureus ATCC 49951; format: functional
Outline: (§3)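 MIC by CLSI broth microdilution against the strains used in the mouse infection model.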

Enterococcus faecalis [10] = experiment: Antimicrobial activity against Enterococcus faecalis NB04025; format: functional; outline: as §3
[11] = AUC in Sprague-Dawley rat at 1 mg/kg, iv by LC-MS/MS method; format: ADME, organism-based; conditions: in vivo
Outline: (§4)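 Rats fasted overnight before dosing and for 8 hr after. Blood collected into K2-EDTA tubes and centrifuged to plasma. Plasma protein-precipitated with acetonitrile containing glyburide internal standard. Analysis by LC-MS/MS on reversed-phase C18 columns with a 5% to 95% acetonitrile gradient over ~3.5 min (0.1% formic acid in both phases).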

[12] = Clearance in Sprague-Dawley rat at 1 mg/kg, iv by LC-MS/MS method; format: ADME, organism-based; conditions: in vivo; outline: as §4
[13] = Volume of distribution at steady state in Sprague-Dawley rat at 1 mg/kg, iv by LC-MS/MS method; format: ADME, organism-based; conditions: in vivo, read-out: Vdss; outline: as §4
[14] = Half life in Sprague-Dawley rat at 1 mg/kg, iv by LC-MS/MS method; format: ADME, organism-based; conditions: in vivo; outline: as §4
Clostridioides difficile [15] = experiment: Antimicrobial activity against Clostridium difficile ATCC 43255 infected in golden Syrian hamster assessed as animal survival at 10 mg/kg, po for 5 days dosed starting 24 hrs after infection measured for 16 days; format: functional; conditions: ATCC 43255, po; outline: as §2
Clostridioides difficile [16] = experiment: Antimicrobial activity against Clostridium difficile ATCC 43255 infected in golden Syrian hamster assessed as animal survival at 5 mg/kg, po for 5 days dosed starting 24 hrs after infection measured for 16 days; format: functional; conditions: ATCC 43255, po; outline: as §2

Cc1sc2nc1C(=O)N[C@@H]([C@H](O)c1ccccc1)c1nc(cs1)C(=O)N[C@@H](Cc1ccc(O)cc1)C(=O)NCC(=O)N1C[C@H](O)[C@H](C)[C@H]1c1nc(cs1)-c1nc(cs1)-c1nc(-c3nc(C(=O)O)cs3)ccc1-c1nc(cs1)C(=O)N[C@H]2CC(N)=O
MIC (Enterococcus faecalis [1]): 0.5 µg/mL (≈ 0.397 µM) | MIC (Enterococcus faecium): 0.5 µg/mL (≈ 0.397 µM) | MIC (Staphylococcus aureus [2]): 2 µg/mL (≈ 1.59 µM) | MIC (Streptococcus pyogenes): 0.5 µg/mL (≈ 0.397 µM) | MIC (Clostridioides difficile [3]): 0.125 µg/mL (≈ 0.0993 µM) | solubility thermodynamic at 24 h [4]: 1 µg/mL (≈ 0.795 µM) | survival at 25 mg/kg (Clostridioides difficile [5]): 75%

CCCCCCCCCC(=O)N[C@@H](Cc1c[nH]c2ccccc12)C(=O)N[C@H](CC(N)=O)C(=O)N[C@@H](CC(=O)O)C(=O)N[C@@H]1C(=O)NCC(=O)N[C@@H](CCCN)C(=O)N[C@@H](CC(=O)O)C(=O)N[C@H](C)C(=O)N[C@@H](CC(=O)O)C(=O)NCC(=O)N[C@H](CO)C(=O)N[C@@H]([C@H](C)CC(=O)O)C(=O)N[C@@H](CC(=O)c2ccccc2N)C(=O)O[C@@H]1C
ED50 (Staphylococcus aureus [6]): 0.21 mg/kg | ED50 (Enterococcus faecalis [7]): 2.6 mg/kg

CN[C@H](CC(C)C)C(=O)N[C@H]1C(=O)N[C@@H](CC(N)=O)C(=O)N[C@H]2C(=O)N[C@H]3C(=O)N[C@H](C(=O)N[C@H](C(=O)O)c4cc(O)cc(O)c4-c4cc3ccc4O)[C@H](O)c3ccc(c(Cl)c3)Oc3cc2cc(c3O[C@@H]2O[C@H](CO)[C@@H](O)[C@H](O)[C@H]2O[C@H]2C[C@](C)(N)[C@H](O)[C@H](C)O2)Oc2ccc(cc2Cl)[C@H]1O [VANCOMYCIN]
ED50 (Staphylococcus aureus [6]): 1.1 mg/kg | ED50 (Enterococcus faecalis [7]): 7.74 mg/kg | survival at 20 mg/kg (Clostridioides difficile [8]): 38%

Cc1sc2nc1C(=O)N[C@@H]([C@H](O)c1ccccc1)c1nc(cs1)C(=O)N[C@@H](Cc1ccc(O)cc1)C(=O)NCC(=O)N1C[C@H](O)[C@H](C)[C@H]1c1nc(cs1)-c1nc(cs1)-c1nc(-c3nc(C(N)=O)cs3)ccc1-c1nc(cs1)C(=O)N[C@H]2CC(N)=O
MIC (Enterococcus faecalis [1]): 0.25 µg/mL (≈ 0.199 µM) | MIC (Enterococcus faecium): 0.5 µg/mL (≈ 0.398 µM) | MIC (Staphylococcus aureus [2]): 0.25 µg/mL (≈ 0.199 µM) | MIC (Streptococcus pyogenes): 1 µg/mL (≈ 0.795 µM) | MIC (Clostridioides difficile [3]): < 0.008 µg/mL | ED50 (Staphylococcus aureus [6]): 8 mg/kg | ED50 (Enterococcus faecalis [7]): 1.5 mg/kg | MIC (Staphylococcus aureus [9]): 1 µg/mL (≈ 0.795 µM) | MIC (Enterococcus faecalis [10]): 0.125 µg/mL (≈ 0.0994 µM) | survival at 25 mg/kg (Clostridioides difficile [5]): 0%

Cc1sc2nc1C(=O)N[C@@H]([C@H](O)c1ccccc1)c1nc(cs1)C(=O)N[C@@H](Cc1ccc(O)cc1)C(=O)NCC(=O)N1C[C@H](O)[C@H](C)[C@H]1c1nc(cs1)-c1nc(cs1)-c1nc(-c3nc(C(=O)N(CCCCC(=O)O)[C@H]4CC[C@H](C(=O)O)CC4)cs3)ccc1-c1nc(cs1)C(=O)N[C@H]2CC(N)=O
MIC (Enterococcus faecalis [1]): 1 µg/mL (≈ 0.674 µM) | MIC (Enterococcus faecium): 1 µg/mL (≈ 0.674 µM) | MIC (Staphylococcus aureus [2]): 2 µg/mL (≈ 1.35 µM) | MIC (Streptococcus pyogenes): 0.5 µg/mL (≈ 0.337 µM) | MIC (Clostridioides difficile [3]): 0.125 µg/mL (≈ 0.0842 µM) | solubility thermodynamic at 24 h [4]: 3400 µg/mL (≈ 2290 µM)

Cc1sc2nc1C(=O)N[C@@H]([C@H](O)c1ccccc1)c1nc(cs1)C(=O)N[C@@H](Cc1ccc(O)cc1)C(=O)NCC(=O)N1C[C@H](O)[C@H](C)[C@H]1c1nc(cs1)-c1nc(cs1)-c1nc(-c3nc(C(=O)N[C@H]4CC[C@H](C(=O)O)CC4)cs3)ccc1-c1nc(cs1)C(=O)N[C@H]2CC(N)=O
MIC (Enterococcus faecalis [1]): 0.125 µg/mL (≈ 0.0903 µM) | MIC (Enterococcus faecium): 0.125 µg/mL (≈ 0.0903 µM) | MIC (Staphylococcus aureus [2]): 0.25 µg/mL (≈ 0.181 µM) | MIC (Streptococcus pyogenes): 0.25 µg/mL (≈ 0.181 µM) | MIC (Clostridioides difficile [3]): 0.03 µg/mL (≈ 0.0217 µM) | solubility thermodynamic at 24 h [4]: 750 µg/mL (≈ 542 µM) | AUC [11]: 13.2 µM·h | clearance [12]: 0.98 mL/min/kg | Vd [13]: 0.032 L/kg | half-life [14]: 1.8 h | Activity (Staphylococcus aureus [6]): Dose-dependent effect | ED50 (Staphylococcus aureus [6]): 3.42 mg/kg | Activity (Enterococcus faecalis [7]): Dose-dependent effect | ED50 (Enterococcus faecalis [7]): 0.71 mg/kg | survival at 10 mg/kg (Clostridioides difficile [15]): 0%

Cc1sc2nc1C(=O)N[C@@H]([C@H](O)c1ccccc1)c1nc(cs1)C(=O)N[C@@H](Cc1ccc(O)cc1)C(=O)NCC(=O)N1C[C@H](O)[C@H](C)[C@H]1c1nc(cs1)-c1nc(cs1)-c1nc(-c3nc(NC(=O)O[C@H]4CC[C@H](C(=O)O)CC4)cs3)ccc1-c1nc(cs1)C(=O)N[C@H]2CC(N)=O
MIC (Enterococcus faecalis [1]): 0.125 µg/mL (≈ 0.0893 µM) | MIC (Enterococcus faecium): 0.125 µg/mL (≈ 0.0893 µM) | MIC (Staphylococcus aureus [2]): 0.25 µg/mL (≈ 0.179 µM) | MIC (Streptococcus pyogenes): 0.125 µg/mL (≈ 0.0893 µM) | MIC (Clostridioides difficile [3]): 0.03 µg/mL (≈ 0.0214 µM) | solubility thermodynamic at 24 h [4]: 6 µg/mL (≈ 4.29 µM)

COCc1sc2nc1C(=O)NCC(=O)N[C@@H]([C@@H](O)c1ccccc1)c1nc(cs1)-c1nc(cs1)-c1nc(-c3nc(N(CCCCC(=O)O)C(=O)O[C@H]4CC[C@H](C(=O)O)CC4)cs3)ccc1-c1nc(cs1)C(=O)N[C@@H](CC(N)=O)C1=NC(C)=C(S1)C(=O)N[C@H]2C(C)C
survival at 5 mg/kg (Clostridioides difficile [16]): 71 to 75%

Cc1sc2nc1C(=O)N[C@@H]([C@H](O)c1ccccc1)c1nc(cs1)C(=O)N[C@@H](Cc1ccc(O)cc1)C(=O)NCC(=O)N1C[C@H](O)[C@H](C)[C@H]1c1nc(cs1)-c1nc(cs1)-c1nc(-c3nc(C(=O)NCCCCC(=O)O)cs3)ccc1-c1nc(cs1)C(=O)N[C@H]2CC(N)=O
MIC (Enterococcus faecalis [1]): 0.125 µg/mL (≈ 0.0921 µM) | MIC (Enterococcus faecium): 0.125 µg/mL (≈ 0.0921 µM) | MIC (Staphylococcus aureus [2]): 0.5 µg/mL (≈ 0.368 µM) | MIC (Streptococcus pyogenes): 0.125 µg/mL (≈ 0.0921 µM) | MIC (Clostridioides difficile [3]): 0.06 µg/mL (≈ 0.0442 µM) | solubility thermodynamic at 24 h [4]: 730 µg/mL (≈ 538 µM) | survival at 25 mg/kg (Clostridioides difficile [5]): 13%

Cc1sc2nc1C(=O)N[C@@H]([C@H](O)c1ccccc1)c1nc(cs1)C(=O)N[C@@H](Cc1ccc(O)cc1)C(=O)NCC(=O)N1C[C@H](O)[C@H](C)[C@H]1c1nc(cs1)-c1nc(cs1)-c1nc(-c3nc(N(CCCCC(=O)O)C(=O)O[C@H]4CC[C@H](C(=O)O)CC4)cs3)ccc1-c1nc(cs1)C(=O)N[C@H]2CC(N)=O
survival at 5 mg/kg (Clostridioides difficile [16]): 25% | MIC (Enterococcus faecalis [1]): 0.25 µg/mL (≈ 0.167 µM) | MIC (Enterococcus faecium): 0.125 µg/mL (≈ 0.0833 µM) | MIC (Staphylococcus aureus [2]): 0.25 µg/mL (≈ 0.167 µM) | MIC (Streptococcus pyogenes): 0.125 µg/mL (≈ 0.0833 µM) | MIC (Clostridioides difficile [3]): 0.06 µg/mL (≈ 0.04 µM) | solubility thermodynamic at 24 h [4]: 9700 µg/mL (≈ 6470 µM) | survival at 10 mg/kg (Clostridioides difficile [15]): 63%

Reference: ChEMBL document CHEMBL4425132, “Antibacterial and Solubility Optimization of Thiomuracin A” (J Med Chem, 2016)
